Each structure is given as a SMILES string.

Test [1] deals with Neuronal acetylcholine receptor; alpha3/beta2 (Rattus norvegicus, UniProt P04757+P12390). The test is described as follows: Displacement of [3H]epibatidine from rat alpha-3-beta-2 nACHR expressed in human HEK293 cells at 10 uM. The test is classed as cell-based.
Test [2] addresses T1, Neuronal acetylcholine receptor; alpha2/beta2 (Rattus norvegicus, UniProt P12389+P12390). As to the kind of experiment: Displacement of [3H]epibatidine from rat alpha2beta2 nACHR expressed in human HEK293 cells at 10 uM. It counts as cell-based. On the technique in general: Loss of bound radioactivity is the signal in a displacement assay; it reports binding, not function.

Test [3] addresses T2, Neuronal acetylcholine receptor; alpha3/beta4 (Rattus norvegicus, UniProt P04757+P12392). As to the kind of experiment: Displacement of [3H]epibatidine from rat alpha-3-beta-4 nACHR expressed in human HEK293 cells at 10 uM. The test is classed as cell-based.
In test [4] the target is T3, Neuronal acetylcholine receptor; alpha4/beta4 (Rattus norvegicus, UniProt P09483+P12392). As to the kind of experiment: Displacement of [3H]epibatidine from rat alpha-4-beta-4 nACHR expressed in human HEK293 cells at 10 uM. The test is classed as cell-based.
T3 sequence (P09483 whole entry): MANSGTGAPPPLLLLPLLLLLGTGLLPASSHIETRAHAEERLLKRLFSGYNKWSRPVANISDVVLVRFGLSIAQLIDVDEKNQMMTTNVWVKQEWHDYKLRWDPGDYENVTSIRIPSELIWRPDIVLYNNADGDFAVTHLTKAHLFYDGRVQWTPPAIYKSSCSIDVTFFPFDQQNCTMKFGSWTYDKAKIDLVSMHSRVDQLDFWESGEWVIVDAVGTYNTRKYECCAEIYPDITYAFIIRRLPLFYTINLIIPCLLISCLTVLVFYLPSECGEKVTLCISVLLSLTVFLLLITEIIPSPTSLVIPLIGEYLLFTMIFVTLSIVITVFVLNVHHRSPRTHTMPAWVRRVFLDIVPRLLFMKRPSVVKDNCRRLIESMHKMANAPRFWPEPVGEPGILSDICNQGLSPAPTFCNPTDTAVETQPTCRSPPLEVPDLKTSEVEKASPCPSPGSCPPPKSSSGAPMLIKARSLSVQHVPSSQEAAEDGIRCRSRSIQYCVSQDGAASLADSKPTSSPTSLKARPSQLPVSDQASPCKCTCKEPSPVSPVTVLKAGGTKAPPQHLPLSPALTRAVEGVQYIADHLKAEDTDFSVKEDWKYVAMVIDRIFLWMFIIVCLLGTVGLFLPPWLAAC
T3 sequence (P12392 whole entry): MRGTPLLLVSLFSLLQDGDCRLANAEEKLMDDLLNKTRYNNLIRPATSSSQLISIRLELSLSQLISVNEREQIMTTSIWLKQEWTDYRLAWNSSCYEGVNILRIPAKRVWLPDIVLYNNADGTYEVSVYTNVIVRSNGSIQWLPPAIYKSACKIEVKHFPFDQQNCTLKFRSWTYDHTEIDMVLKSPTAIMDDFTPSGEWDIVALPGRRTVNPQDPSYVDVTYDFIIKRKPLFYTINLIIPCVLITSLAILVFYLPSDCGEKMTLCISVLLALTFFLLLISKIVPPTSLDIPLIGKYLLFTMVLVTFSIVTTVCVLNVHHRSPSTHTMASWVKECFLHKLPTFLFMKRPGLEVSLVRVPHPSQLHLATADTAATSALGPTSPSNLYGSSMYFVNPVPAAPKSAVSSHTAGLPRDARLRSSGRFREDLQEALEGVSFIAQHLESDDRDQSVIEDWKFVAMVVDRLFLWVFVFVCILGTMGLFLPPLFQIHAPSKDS
The nature of test [5]: Displacement of [3H]epibatidine from rat […] nACHR expressed in human HEK293 cells at 10 uM. The test is classed as cell-based.
The target of test [6] is T4, Neuronal acetylcholine receptor; alpha2/beta4 (Rattus norvegicus, UniProt P12389+P12392). As to the kind of experiment: Displacement of [3H]epibatidine from rat alpha-2-beta-4 nACHR expressed in human HEK293 cells at 10 uM. It counts as cell-based.
T4 sequence (P12389 whole entry): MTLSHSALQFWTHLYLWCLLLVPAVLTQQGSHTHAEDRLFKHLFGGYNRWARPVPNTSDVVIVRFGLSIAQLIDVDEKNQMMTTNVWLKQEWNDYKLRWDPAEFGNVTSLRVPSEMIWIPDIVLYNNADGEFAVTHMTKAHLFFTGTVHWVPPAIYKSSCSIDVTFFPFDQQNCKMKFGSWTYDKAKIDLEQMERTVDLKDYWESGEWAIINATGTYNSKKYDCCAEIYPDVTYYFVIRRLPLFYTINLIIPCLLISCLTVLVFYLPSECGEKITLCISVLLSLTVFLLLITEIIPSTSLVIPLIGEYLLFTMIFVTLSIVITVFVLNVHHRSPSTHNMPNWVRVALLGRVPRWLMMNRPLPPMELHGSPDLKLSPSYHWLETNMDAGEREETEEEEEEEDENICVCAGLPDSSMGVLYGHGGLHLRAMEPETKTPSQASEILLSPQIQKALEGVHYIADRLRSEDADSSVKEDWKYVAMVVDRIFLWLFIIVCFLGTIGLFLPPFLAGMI
T4 sequence (P12392 whole entry): as the sequence (P12392 whole entry) above
The target in test [7] is T5, Neuronal acetylcholine receptor; alpha4/beta2 (Rattus norvegicus, UniProt P09483+P12390). The test is described as follows: Displacement of [3H]epibatidine from rat alpha-4-beta-2 nACHR expressed in human HEK293 cells at 10 uM. It counts as cell-based.
T5 sequence (P09483 whole entry): as the sequence (P09483 whole entry) above
T5 sequence (P12390 whole entry): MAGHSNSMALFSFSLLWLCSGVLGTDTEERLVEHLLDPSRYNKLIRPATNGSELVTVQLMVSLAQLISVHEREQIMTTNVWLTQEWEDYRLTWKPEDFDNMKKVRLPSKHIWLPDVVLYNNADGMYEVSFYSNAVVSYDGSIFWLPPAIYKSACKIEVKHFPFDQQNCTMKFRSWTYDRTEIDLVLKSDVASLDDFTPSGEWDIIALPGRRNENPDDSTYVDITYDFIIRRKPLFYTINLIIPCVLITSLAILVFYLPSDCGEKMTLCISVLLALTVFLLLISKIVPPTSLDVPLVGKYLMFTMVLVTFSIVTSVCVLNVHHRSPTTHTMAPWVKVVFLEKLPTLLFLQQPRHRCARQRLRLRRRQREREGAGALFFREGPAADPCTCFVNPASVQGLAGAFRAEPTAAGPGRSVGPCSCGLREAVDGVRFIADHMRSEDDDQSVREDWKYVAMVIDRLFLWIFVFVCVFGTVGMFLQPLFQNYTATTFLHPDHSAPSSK
The target in test [8] is T3, Neuronal acetylcholine receptor; alpha4/beta4. The test is described as follows: Displacement of [3H]epibatidine from rat alpha-4-beta-4 nACHR expressed in human HEK293 cells. The test is classed as cell-based. An outline of the steps:
(§1)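 Competition binding in membrane homogenates of stably transfected cells expressing each nAChR subtype, with Ki values derived from displacement.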

Test [9] can be described thus: Selectivity for rat alpha-4-beta-2 nACHR over alpha3beta4 nACHR expressed in human HEK293 cells. It counts as cell-based. An outline of the steps: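 Ki ratio (α3β4/α4β2), taken from competition binding Ki values measured on membrane homogenates of stably transfected cells expressing the respective nAChR subtypes.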
For test [10], the target named is T5, Neuronal acetylcholine receptor; alpha4/beta2. As to the kind of experiment: Displacement of [3H]epibatidine from rat forebrain alpha4beta2 nACHR. The gist of the method: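 Competition binding was run on rat forebrain membrane homogenates.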
The target of test [11] is T1, Neuronal acetylcholine receptor; alpha2/beta2. The test is described as follows: Displacement of [3H]epibatidine from rat alpha-2-beta-2 nACHR expressed in human HEK293 cells. The test is classed as cell-based. An outline of the steps: as §1
Test [12] deals with T4, Neuronal acetylcholine receptor; alpha2/beta4. The test is described as follows: Displacement of [3H]epibatidine from rat alpha-2-beta-4 nACHR expressed in human HEK293 cells. It counts as cell-based. An outline of the steps: as §1
Test [13] addresses T2, Neuronal acetylcholine receptor; alpha3/beta4. The test is described as follows: Displacement of [3H]epibatidine from rat alpha3beta4 nACHR expressed in human HEK293 cells. It counts as cell-based. An outline of the steps:
as §1

The target of test [14] is T6, Neuronal acetylcholine receptor; alpha4/beta2 (Rattus norvegicus) (UniProt P09483+P12390). As to the kind of experiment: Inhibition of nicotine-stimulated response at rat alpha-4-beta-2 nACHR at 100 uM. It counts as functional.
Test [15] concerns the target T6, Neuronal acetylcholine receptor; alpha4/beta2 (Rattus norvegicus). The test is described as follows: Efficacy at rat alpha4beta2 nACHR by rubidium efflux assay. The test is classed as functional.
The target in test [16] is Neuronal acetylcholine receptor; alpha3/beta4 (Rattus norvegicus) (UniProt P04757+P12392). The test is described as follows: Efficacy at rat alpha3beta4 nACHR expressed in human HEK293 cells by rubidium efflux assay relative to nicotine. The test is classed as functional, cell-based. An outline of the steps: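 Agonist-stimulated 86Rb+ efflux in KXα3β4R2 cells stably expressing rat α3β4 nAChRs. Mean ± standard error of three independent experiments, each in quadruplicate.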

T2 sequence (P04757 whole entry): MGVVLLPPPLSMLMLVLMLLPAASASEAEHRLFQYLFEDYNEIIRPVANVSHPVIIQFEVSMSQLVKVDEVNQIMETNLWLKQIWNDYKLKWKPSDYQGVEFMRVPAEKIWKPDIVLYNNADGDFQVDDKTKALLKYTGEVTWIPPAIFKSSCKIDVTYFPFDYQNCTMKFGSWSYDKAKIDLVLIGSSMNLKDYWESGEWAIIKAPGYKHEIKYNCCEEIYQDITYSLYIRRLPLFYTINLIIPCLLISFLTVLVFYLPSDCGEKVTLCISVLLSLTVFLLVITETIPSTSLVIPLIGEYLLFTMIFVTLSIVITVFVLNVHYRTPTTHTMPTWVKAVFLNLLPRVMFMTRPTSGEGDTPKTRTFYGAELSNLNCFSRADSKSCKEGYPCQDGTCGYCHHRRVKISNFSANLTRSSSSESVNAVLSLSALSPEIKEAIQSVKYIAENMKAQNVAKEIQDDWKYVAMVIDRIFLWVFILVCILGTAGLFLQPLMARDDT
T2 sequence (P12392 whole entry): as the sequence (P12392 whole entry) above
Chain of Neuronal acetylcholine receptor; alpha3/beta2 (P04757 whole entry): as the sequence (P04757 whole entry) above
Chain of Neuronal acetylcholine receptor; alpha3/beta2 (P12390 whole entry): as the sequence (P12390 whole entry) above
T1 sequence (P12389 whole entry): as the sequence (P12389 whole entry) above
T1 sequence (P12390 whole entry): as the sequence (P12390 whole entry) above

As to `O=c1ccccn1CC1CCCN(Cc2ccccc2)C1` (centres undefined), the inhibition constant Ki in [1] came to 4.3 µM; in [2], 100 µM; in test [3] it was 83 µM; in [4] it was 1.4 µM; in test [5], 54 µM; in test [6], 91 µM. Moreover, affinity in test [7] was put at a Ki of 540 nM.
As for `O=c1cccc2n1C[C@@H]1CNC[C@H]2C1` [CYTISINICLINE], the Ki is 2.1 nM in [8]; 1.92 nM in test [10]; 1.07 nM in test [11]; 5.41 nM in test [12]; 217 nM in test [13]. In [9], the Ratio came out at 144.
In the case of `O=c1c(-c2ccc(F)cc2)ccc2n1CC1CNCC2C1` (single isomer, unassigned), in test [9], the Ratio was 157.
In the case of `O=c1ccccn1CC1CCN(Cc2ccccc2)CC1`, the Ki was found to be 7.3 µM in [1]; 26 µM in test [2]; 620 µM in test [3]; 4.5 µM in test [4]; 470 µM in test [5]; 440 µM in test [6]. Also, the Ki in test [7] turned out to be 1300 nM.
`CCC(=O)[C@H]1C2CNCC(C2)c2cccc(=O)n21` (single isomer, unassigned): the Ratio in test [9] was 18.
In test [14], `O=c1cc(CO)cc2n1CC1CNCC2C1` (racemic) had an inhibition greater than 50%. Moreover, the Ratio in test [9] came to 909. Besides, the Ki in test [10] amounted to 38 nM.
As to `CCCCc1ccc(-c2ccc3n(c2=O)CC2CNCC3C2)cc1` (single isomer, unassigned), the Ratio in [9] came to 17.
Regarding `O=c1ccccn1CC1CCNCC1`, the Ki in test [1] came to 12 µM; in [3], 750 µM; in test [4], 5.4 µM; in [5], 87 µM; in test [6], 80 µM; in [7], 1600 nM.
In the case of `C=Cc1ccc2n(c1=O)CC1CNCC2C1` (single isomer, unassigned), the Emax in test [15] came to 22%.
On to `COC(=O)[C@H]1C2CNCC(C2)c2cccc(=O)n21` (single isomer, unassigned), for which, in [9], the Ratio worked out at 13.
As to `O=c1ccccn1CC1CCCNC1` (centres undefined), the inhibition constant Ki in [1] is 18.7 µM; in test [2], 4.63 µM; in [3] it was 535 µM; in test [4], 5.55 µM; in test [5], 253 µM; in [6], 159 µM. Further, the Ki in test [7] was 1780 nM.
`Cc1cc2n(c(=O)c1)CC1CNCC2C1` (racemic) had an inhibition in [14] greater than 50%. Besides, the Ratio in test [9] came to 3530. For the same compound, the affinity in test [10], expressed as Ki, was 20 nM.
As for `CN1CCC[C@H]1c1cccnc1`, the Emax in test [15] and in [16] was 100% throughout.
As for `CN1CCCC(Cn2ccccc2=O)C1` (centres undefined), the Ki is 6 µM in test [1]; 19 µM in test [2]; 160 µM in test [3]; 2.6 µM in test [4]; 76 µM in test [5]; 180 µM in test [6]. The same compound showed a Ki in test [7] of 980 nM.
`Cc1ccc(-c2ccc3n(c2=O)CC2CNCC3C2)s1` (single isomer, unassigned): the Ratio in [9] was 59.

As a reminder, the Ki is a dissociation constant, usually derived from enzyme kinetics or from competition with a known ligand. Low readings indicate higher affinity, high ones lower affinity. Usually inhibition stands for the share of the control response that was lost under treatment. One may read the Emax as the size of the effect at its maximum, as opposed to the concentration needed.

The values above are taken from ChEMBL document CHEMBL1147654, “Synthesis and pharmacological evaluation of novel 9- and 10-substituted cytisine derivatives. Nicotinic ligands of enhanced subtype selectivity” (J Med Chem, 2006).
